Laboratory results as given in ChEMBL document CHEMBL1777717, “Potent and selective oxindole-based vasopressin 1b receptor antagonists with improved pharmacokinetic properties” (Bioorg Med Chem Lett, 2011).
pKi: −log10 of the molar value. Calls of active or inactive are those of the source. No cut-off for these calls is given here.

Experiments:
[1] = target: T1, Vasopressin V1b receptor (Homo sapiens, UniProt P47901); assay: Displacement of [3H]AVP from human vasopressin V1b receptor expressed in CHO cells by scintillation counting; assay type: cell-based
T1 sequence (P47901 whole entry): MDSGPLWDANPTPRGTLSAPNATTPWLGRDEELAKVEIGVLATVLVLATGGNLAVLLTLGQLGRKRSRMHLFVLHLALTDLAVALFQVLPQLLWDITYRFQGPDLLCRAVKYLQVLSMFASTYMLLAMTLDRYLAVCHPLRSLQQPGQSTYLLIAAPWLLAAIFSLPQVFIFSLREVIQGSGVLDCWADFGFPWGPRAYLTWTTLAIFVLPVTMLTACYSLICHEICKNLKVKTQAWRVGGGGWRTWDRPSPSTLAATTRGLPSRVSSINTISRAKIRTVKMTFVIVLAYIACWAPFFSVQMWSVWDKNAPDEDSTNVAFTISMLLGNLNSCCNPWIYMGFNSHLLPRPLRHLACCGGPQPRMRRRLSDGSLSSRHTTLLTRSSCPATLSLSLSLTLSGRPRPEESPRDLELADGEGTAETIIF

[2] = target: Vasopressin V1a receptor (Homo sapiens, UniProt P37288); assay: Displacement of [3H]AVP from human vasopressin V1a receptor expressed in CHO cells by scintillation counting; assay type: cell-based
Vasopressin V1a receptor, sequence (P37288 whole entry): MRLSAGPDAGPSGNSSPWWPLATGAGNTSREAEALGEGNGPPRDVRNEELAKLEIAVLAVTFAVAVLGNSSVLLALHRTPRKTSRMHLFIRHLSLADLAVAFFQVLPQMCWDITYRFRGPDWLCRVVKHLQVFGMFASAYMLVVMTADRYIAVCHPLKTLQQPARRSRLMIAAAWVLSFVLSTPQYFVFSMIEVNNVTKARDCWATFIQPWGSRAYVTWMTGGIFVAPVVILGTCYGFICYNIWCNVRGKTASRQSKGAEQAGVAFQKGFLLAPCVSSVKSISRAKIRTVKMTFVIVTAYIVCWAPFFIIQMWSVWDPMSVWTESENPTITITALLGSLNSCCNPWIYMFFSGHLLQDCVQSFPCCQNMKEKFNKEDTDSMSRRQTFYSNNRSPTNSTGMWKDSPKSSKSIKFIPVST
In short: (§1)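 Ki from radioligand displacement at the human receptor, run per a previously published protocol; each value is the mean of at least two experiments.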

[3] = Intrinsic clearance in human liver microsomes measured up to 40 mins by HPLC-MS method; assay type: ADME, Microsome
In short: (§2)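 Intrinsic clearance determined by liver microsome incubation using a previously published procedure, reported in µL/min/mg; each value is the mean of at least two experiments.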

[4] = target: T2, Oxytocin receptor (Homo sapiens, UniProt P30559); assay: Displacement of radiolabeled oxytocin from human oxytocin receptor expressed in CHO cells by scintillation counting; assay type: cell-based; in short: as §1
T2 sequence (P30559 whole entry): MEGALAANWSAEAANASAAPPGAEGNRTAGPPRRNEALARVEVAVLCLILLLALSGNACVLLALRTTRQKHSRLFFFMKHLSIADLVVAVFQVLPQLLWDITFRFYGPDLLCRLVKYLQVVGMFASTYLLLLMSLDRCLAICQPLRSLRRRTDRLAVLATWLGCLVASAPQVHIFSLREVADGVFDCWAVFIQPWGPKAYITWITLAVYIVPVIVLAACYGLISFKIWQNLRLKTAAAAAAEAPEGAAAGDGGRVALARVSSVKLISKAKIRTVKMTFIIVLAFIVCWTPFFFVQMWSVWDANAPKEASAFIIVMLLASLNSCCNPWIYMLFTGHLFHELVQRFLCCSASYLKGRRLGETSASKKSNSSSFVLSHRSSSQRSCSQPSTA

[5] = Intrinsic clearance in rat liver microsomes measured up to 40 mins by HPLC-MS method; assay type: ADME, Microsome; in short: as §2
[6] = target: Vasopressin V2 receptor (Homo sapiens, UniProt P30518); assay: Displacement of [3H]AVP from human vasopressin V2 receptor expressed in CHO cells by scintillation counting; assay type: cell-based; in short: as §1
Vasopressin V2 receptor, sequence (P30518 whole entry): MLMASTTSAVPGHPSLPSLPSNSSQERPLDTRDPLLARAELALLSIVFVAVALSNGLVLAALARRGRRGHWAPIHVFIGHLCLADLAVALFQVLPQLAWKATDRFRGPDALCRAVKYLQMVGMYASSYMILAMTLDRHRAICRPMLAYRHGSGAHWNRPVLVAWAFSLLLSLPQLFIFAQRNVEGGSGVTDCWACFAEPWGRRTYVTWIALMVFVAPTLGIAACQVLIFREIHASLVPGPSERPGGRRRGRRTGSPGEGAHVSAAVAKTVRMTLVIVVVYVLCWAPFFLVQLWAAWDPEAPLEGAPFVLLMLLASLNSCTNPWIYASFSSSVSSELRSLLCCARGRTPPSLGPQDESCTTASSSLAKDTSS

[7] = species: Homo sapiens; assay: Selectivity ratio of Ki for human vasopressin V1b receptor over Ki for human vasopressin V1a receptor
[8] = species: Homo sapiens; assay: Selectivity ratio of Ki for human vasopressin V1b receptor over Ki for human vasopressin V2 receptor
[9] = species: Homo sapiens; assay: Selectivity ratio of Ki for human vasopressin V1b receptor over Ki for human oxytocin receptor
[10] = Ratio of AUC in brain to plasma in rat at 10 mg/kg, ip; assay type: ADME, organism-based; parameters: dose 10 mg/kg, route intraperitoneal; conditions: brain and plasma, read-out: Ratio AUC
[11] = Oral bioavailability in rat plasma at 10 mg/kg; assay type: ADME, organism-based
[12] = Volume of distribution at steady state in rat at 2 mg/kg, iv; assay type: ADME, organism-based; parameters: dose 2 mg/kg, route intravenous; conditions: in vivo, read-out: Vdss
[13] = Clearance in rat plasma at 2 mg/kg, iv; assay type: ADME, organism-based; parameters: dose 2 mg/kg, route intravenous
[14] = tested on: Rattus norvegicus; assay: Antidepressant activity in rat at 3 mg/kg, ip by forced swimming test; assay type: functional, organism-based; parameters: dose 3 mg/kg
[15] = Terminal half life in rat at 2 mg/kg, iv; assay type: ADME, organism-based; parameters: dose 2 mg/kg, route intravenous; conditions: in vivo, read-out: beta t1/2 (converted)

| Compound | pKi [1] | pKi [2] | microsomal CLint [3] [µL/min/mg] | pKi [4] | microsomal CLint [5] [µL/min/mg] | pKi [6] | Ratio Ki [7] | Ratio Ki [8] | Ratio Ki [9] | Kp [10] | bioavailability [11] [%] | Vd [12] [L/kg] | clearance [13] [mL/min/kg] | Activity [14] | half-life [15] [h] |
| --- | --- | --- | --- | --- | --- | --- | --- | --- | --- | --- | --- | --- | --- | --- | --- |
| COc1ccc(S(=O)(=O)N2C(=O)[C@@](c3cccnc3OC)(N3CCCC3c3ccccc3)c3cc(Cl)ccc32)c(OC)c1 (mixture of isomers) | < 5.00 |  |  |  |  |  |  |  |  |  |  |  |  |  |  |
| COc1ccc(S(=O)(=O)N2C(=O)[C@@](c3cc(CN4CCCC4)ccc3OC)(N3CCC[C@H]3C(=O)N(C)C)c3cc(Cl)ccc32)c(OC)c1 | 9.59 | 7.13 | 394 | 7.54 | 148 | < 6.00 |  |  |  |  |  |  |  |  |  |
| COc1ccc(S(=O)(=O)N2C(=O)[C@@](c3cc(CN4CCN(C)CC4)ccc3OC)(N3CCC[C@H]3c3ncco3)c3cc(Cl)ccc32)cc1 | 8.89 | 6.64 | 76 | 7.05 | 56 | < 6.00 |  |  |  |  |  |  |  |  |  |
| COc1ccc(S(=O)(=O)N2C(=O)[C@@](c3cc(CN(C)C)ccc3OC)(N3CCC[C@H]3c3ncco3)c3cc(Cl)ccc32)cc1 | 8.70 | 6.54 | 204 | 6.94 | 217 | < 6.00 |  |  |  |  |  |  |  |  |  |
| COc1ccc(S(=O)(=O)N2C(=O)[C@@](c3cccnc3OC)(N3CCCC3c3nccs3)c3cc(Cl)ccc32)c(OC)c1 (mixture of isomers) | 6.56 |  | 373 |  | 476 |  |  |  |  |  |  |  |  |  |  |
| COc1ccc(S(=O)(=O)N2C(=O)[C@@](c3ccc(CN4CCCC4)cc3OC)(N3CCC[C@H]3C(=O)N(C)C)c3cc(Cl)ccc32)c(OC)c1 | 9.09 | < 6.00 | 155 | 7.35 | 117 | < 6.00 |  |  |  |  |  |  |  |  |  |
| COc1ccc(S(=O)(=O)N2C(=O)[C@@](c3ccc(CN4CCN(C)CC4)cc3OC)(N3CCC[C@H]3C(=O)N(C)C)c3cc(Cl)ccc32)cc1 | 10.40 | 7.82 | 378 | 8.15 | 56 | < 6.00 | > 100 | > 100 | > 100 |  |  |  |  |  |  |
| CNCc1ccc(OC)c([C@@]2(N3CCC[C@H]3c3ncco3)C(=O)N(S(=O)(=O)c3ccc(OC)cc3)c3ccc(Cl)cc32)c1 | 8.41 | 6.61 | 64 | 6.87 | 62 | < 6.00 |  |  |  | 0.31 | 68 | 13 | 50 | Active | 3.3 |
| COc1ccc(S(=O)(=O)N2C(=O)[C@@](c3cnc(OC)nc3OC)(N3C[C@H](O)C[C@H]3C(=O)N(C)C)c3cc(Cl)ccc32)c(OC)c1 | 8.25 | 6.76 | 203 | 7.35 | 366 | 6.20 |  |  |  |  |  |  |  |  |  |
| COc1ccc(S(=O)(=O)N2C(=O)[C@@](c3cc(CN4CCCC4)ccc3OC)(N3CCC[C@H]3c3ncco3)c3cc(Cl)ccc32)cc1 | 8.92 | 6.71 | 80 | 6.77 | 164 | < 6.00 |  |  |  |  |  |  |  |  |  |
| COc1ccc(S(=O)(=O)N2C(=O)[C@@](c3cccnc3OC)(N3C[C@H](O)C[C@H]3C(=O)N(C)C)c3cc(Cl)ccc32)c(OC)c1 | 8.89 | 7.26 | 323 | 7.38 | 446 | 6.21 |  |  |  |  |  |  |  |  |  |
| COc1ccc(S(=O)(=O)N2C(=O)[C@@](c3ccccc3OC)(N3C[C@H](O)C[C@H]3C(=O)N(C)C)c3cc(Cl)ccc32)c(OC)c1 |  |  | 343 |  | 432 |  |  |  |  | 0.03 | 12 | 2.8 | 86.7 |  | 0.5 |
| COc1ccc(S(=O)(=O)N2C(=O)[C@@](c3cccnc3OC)(N3CCC[C@H]3c3ncco3)c3cc(Cl)ccc32)cc1 | 7.70 |  | 75 |  | 356 |  |  |  |  |  |  |  |  |  |  |
| COc1ccc(S(=O)(=O)N2C(=O)[C@@](c3cccnc3OC)(N3CCCC3c3cccs3)c3cc(Cl)ccc32)c(OC)c1 (mixture of isomers) | < 5.00 |  |  |  |  |  |  |  |  |  |  |  |  |  |  |
| COc1ccc(S(=O)(=O)N2C(=O)[C@@](c3ccc(CN4CCCC4)cc3OC)(N3CCC[C@H]3C(=O)N(C)C)c3cc(Cl)ccc32)cc1 | 10.10 | 7.00 | 127 | 7.55 | 106 | < 6.00 | > 100 | > 100 | > 100 |  |  |  |  |  |  |
| COc1ccc(S(=O)(=O)N2C(=O)[C@@](c3cnccc3OC)(N3C[C@H](O)C[C@H]3C(=O)N(C)C)c3cc(Cl)ccc32)c(OC)c1 | 8.68 | 7.31 | 158 |  | 413 | < 6.00 |  |  |  |  |  |  |  |  |  |
| COc1ccc(S(=O)(=O)N2C(=O)[C@@](c3cc(CN4CCN(C)CC4)ccc3OC)(N3CCC[C@H]3C(=O)N(C)C)c3cc(Cl)ccc32)cc1 | 10.52 | 7.89 | 414 | 7.70 | 78 | < 6.00 | > 100 | > 100 | > 100 |  |  |  |  |  |  |
| COc1ccc(S(=O)(=O)N2C(=O)[C@@](c3nccnc3OC)(N3C[C@H](O)C[C@H]3C(=O)N(C)C)c3cc(Cl)ccc32)c(OC)c1 | 7.59 | 6.30 | 302 | 6.57 | 1030 | < 6.00 |  |  |  |  |  |  |  |  |  |
| COc1ccc(S(=O)(=O)N2C(=O)[C@@](c3cc(CN4CCCC4)ccc3OC)(N3CCC[C@H]3C(=O)N(C)C)c3cc(Cl)ccc32)cc1 | 10.52 | 8.00 | 506 | 7.77 | 101 | < 6.00 | > 100 | > 100 | > 100 |  |  |  |  |  |  |
| COc1ccc(S(=O)(=O)N2C(=O)[C@@](c3cccnc3OC)(N3CCC[C@H]3C(=O)N(C)C)c3cc(Cl)ccc32)c(OC)c1 | 8.42 | 6.66 | 359 | 7.21 | 446 | < 6.00 |  |  |  |  |  |  |  |  |  |
| COc1ccc(S(=O)(=O)N2C(=O)[C@@](c3cccnc3OC)(N3CCCC3c3ccccn3)c3cc(Cl)ccc32)c(OC)c1 (mixture of isomers) | 6.10 |  | 183 |  | 702 |  |  |  |  |  |  |  |  |  |  |
| COc1ccc(S(=O)(=O)N2C(=O)[C@@](c3cccnc3OC)(N3CCCC3c3ncco3)c3cc(Cl)ccc32)c(OC)c1 (mixture of isomers) | 7.00 |  |  |  |  |  |  |  |  |  |  |  |  |  |  |
